Measured values from BindingDB's records for doi:10.1021/acs.jmedchem.8b00653 (Aix-Marseille University, 2018).

Biological target: Bromodomain-containing protein 4 (Homo sapiens, UniProt O60885)
Experiment: Inhibition of TEV cleavage site-fused-GST tagged BRD4(BD1) (unknown origin) using SGRGK(Ac)CGK(Ac)-GLGK(Ac)GGAK(Ac)RHRKVG-peptide after 3 hrs by HTRF assay
Summary of the method: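 GST-BRD4(BD1) purified on glutathione resin and by size exclusion; tetra-acetylated H4 peptide as ligand. Buffer 50 mM HEPES pH 7.5, 400 mM KF, 0.1% BSA, 0.5% DMSO final; 3 h at room temperature.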

IC50: 251 nM
SMILES: CCn1cnc2c1c(=O)[nH]c(=O)n2Cc1ccc(CNS(=O)(=O)c2ccc3c(c2)CCCC(=O)N3)cc1
